Values after ≈ are worked out from the molar mass of the structure shown.
Key:
Staphylococcus aureus = test: Antimicrobial activity against Staphylococcus aureus after 24 hrs by tube dilution method; type: functional
Bacillus subtilis = test: Antimicrobial activity against Bacillus subtilis after 24 hrs by tube dilution method; type: functional
How it was run: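 Serial dilutions in double-strength nutrient broth (I.P.) with ciprofloxacin as reference, tube dilution, incubated 37 °C for 24 h. MIC is the lowest concentration that inhibited growth.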

Escherichia coli = test: Antimicrobial activity against Escherichia coli after 24 hrs by tube dilution method; type: functional
Candida albicans = test: Antimicrobial activity against Candida albicans after 48 hrs by tube dilution method; type: functional
Aspergillus niger = test: Antimicrobial activity against Aspergillus niger after 7 days by tube dilution method; type: functional; conditions: 168 h
[1] = Cytotoxicity against cat CRFK cells assessed as cell viability by MTS assay; type: cell-based, Felis catus; conditions: crfk
How it was run: (§1)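 Uninfected cultures were run in parallel with the antiviral assays. Viability was read by colorimetric formazan MTS assay.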

Felid alphaherpesvirus 1 = test: Antiviral activity against Feline herpesvirus 1 infected in cat CRFK cells assessed as inhibition of virus induced cytopathicity after 2 to 4 days by MTS assay; type: functional, organism-based; conditions: Felid alphaherpesvirus 1, CRFK
Feline coronavirus = test: Antiviral activity against Feline coronavirus infected in cat CRFK cells assessed as inhibition of virus induced cytopathicity after 2 to 4 days by MTS assay; type: functional, organism-based; conditions: Alphacoronavirus 1, CRFK
[2] = Cytotoxicity against human HEL cells assessed as altered cell morphology; type: cell-based
How it was run: (§2)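 Uninfected cell cultures run alongside the antiviral assays, exposed to serial compound dilutions and incubated at 37 °C for 2–4 days. Toxicity was scored microscopically and reported as the minimum cytotoxic concentration (MCC), the lowest concentration causing a detectable change in normal cell morphology.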

Human alphaherpesvirus 1 [3] = test: Antiviral activity against Herpes simplex virus 1 KOS infected in HEL cells assessed as inhibition of virus induced cytopathicity after 2 to 4 days by MTS assay; type: functional, organism-based; conditions: Human alphaherpesvirus 1, KOS
Human alphaherpesvirus 2 = test: Antiviral activity against Herpes simplex virus 2 G infected in HEL cells assessed as inhibition of virus induced cytopathicity after 2 to 4 days by MTS assay; type: functional, organism-based; conditions: Human alphaherpesvirus 2, strain G
Vaccinia virus = test: Antiviral activity against Vaccinia virus infected in HEL cells assessed as inhibition of virus induced cytopathicity after 2 to 4 days by MTS assay; type: functional, organism-based; conditions: Orthopoxvirus vaccinia
[4] = tested on: Vesicular stomatitis virus; test: Antiviral activity against Vesicular stomatitis virus infected in HEL cells assessed as inhibition of virus induced cytopathicity after 2 to 4 days by MTS assay; type: functional, organism-based
Human alphaherpesvirus 1 [5] = test: Antiviral activity against thymidine kinase deficient acyclovir-resistant Herpes simplex virus 1 KOS infected in HEL cells assessed as inhibition of virus induced cytopathicity after 2 to 4 days by MTS assay; type: functional, organism-based; conditions: Human alphaherpesvirus 1, KOS
HeLa = test: Cytotoxicity against human HeLa cells assessed as cell viability by MTS assay; type: cell-based; conditions: hela; how it was run: as §1
[6] = Cytotoxicity against human HeLa cells assessed as altered cell morphology; type: cell-based; how it was run: as §2
[7] = tested on: Vesicular stomatitis virus; test: Antiviral activity against Vesicular stomatitis virus infected in human HeLa cells assessed as inhibition of virus induced cytopathicity by visual scoring of CPE; type: functional, organism-based
[8] = tested on: Vesicular stomatitis virus; test: Antiviral activity against Vesicular stomatitis virus infected in human HeLa cells assessed as inhibition of virus induced cytopathicity after 2 to 4 days by MTS assay; type: functional, organism-based
Coxsackievirus B4 [9] = test: Antiviral activity against coxsackievirus B4 infected in human HeLa cells assessed as inhibition of virus induced cytopathicity by visual scoring of CPE; type: functional, organism-based; conditions: Enterovirus B
Coxsackievirus B4 [10] = test: Antiviral activity against coxsackievirus B4 infected in human HeLa cells assessed as inhibition of virus induced cytopathicity after 2 to 4 days by MTS assay; type: functional, organism-based; conditions: Enterovirus B
[11] = tested on: Respiratory syncytial virus; test: Antiviral activity against Respiratory syncytial virus infected in human HeLa cells assessed as inhibition of virus induced cytopathicity by visual scoring of CPE; type: functional, organism-based
[12] = tested on: Respiratory syncytial virus; test: Antiviral activity against Respiratory syncytial virus infected in human HeLa cells assessed as inhibition of virus induced cytopathicity after 2 to 4 days by MTS assay; type: functional, organism-based
MDCK = test: Cytotoxicity against MDCK cells assessed as cell viability by MTS assay; type: cell-based, Canis lupus familiaris; conditions: dog, mdck; how it was run: as §1
[13] = Cytotoxicity against MDCK cells assessed as altered cell morphology; type: cell-based, Canis lupus familiaris; conditions: dog; how it was run: as §2
Influenza A virus [14] = test: Antiviral activity against Influenza A H3N2 virus subtype infected in MDCK cells assessed as inhibition of virus induced cytopathicity by visual scoring of CPE; type: functional, organism-based
Influenza A virus [15] = test: Antiviral activity against Influenza A H3N2 virus subtype infected in MDCK cells assessed as inhibition of virus induced cytopathicity after 2 to 4 days by MTS assay; type: functional, organism-based
Influenza B virus [16] = test: Antiviral activity against Influenza B virus infected in MDCK cells assessed as inhibition of virus induced cytopathicity by visual scoring of CPE; type: functional, organism-based
Influenza B virus [17] = test: Antiviral activity against Influenza B virus infected in MDCK cells assessed as inhibition of virus induced cytopathicity after 2 to 4 days by MTS assay; type: functional, organism-based
[18] = Cytotoxicity against african green monkey Vero cells assessed as altered cell morphology; type: cell-based; conditions: chlorocebus sabaeus; how it was run: as §2
Human respirovirus 3 = test: Antiviral activity against parainfluenza-3 virus infected in african green monkey Vero cells assessed as inhibition of virus induced cytopathicity after 2 to 4 days by MTS assay; type: functional, organism-based; conditions: Human respirovirus 3, Vero
[19] = tested on: Mammalian orthoreovirus 1; test: Antiviral activity against Reovirus 1 virus infected in african green monkey Vero cells assessed as inhibition of virus induced cytopathicity after 2 to 4 days by MTS assay; type: functional, organism-based; conditions: Mammalian orthoreovirus 1, Vero
Sindbis virus = test: Antiviral activity against Sindbis virus infected in african green monkey Vero cells assessed as inhibition of virus induced cytopathicity after 2 to 4 days by MTS assay; type: functional, organism-based
Coxsackievirus B4 [20] = test: Antiviral activity against Coxsackie virus B4 infected in african green monkey Vero cells assessed as inhibition of virus induced cytopathicity after 2 to 4 days by MTS assay; type: functional, organism-based; conditions: Enterovirus B
Punta Toro virus = test: Antiviral activity against Punta Toro virus infected in african green monkey Vero cells assessed as inhibition of virus induced cytopathicity after 2 to 4 days by MTS assay; type: functional, organism-based

Compound	MBC (Staphylococcus aureus) [µg/mL]	MBC (Bacillus subtilis) [µg/mL]	MBC (Escherichia coli) [µg/mL]	MFC (Candida albicans) [µg/mL]	MFC (Aspergillus niger) [µg/mL]	CC50 [1] [µg/mL]	EC50 (Felid alphaherpesvirus 1) [µg/mL]	EC50 (Feline coronavirus) [µg/mL]	MCC [2] [µg/mL]	EC50 (Human alphaherpesvirus 1 [3]) [µg/mL]	EC50 (Human alphaherpesvirus 2) [µg/mL]	EC50 (Vaccinia virus) [µg/mL]	EC50 [4] [µg/mL]	EC50 (Human alphaherpesvirus 1 [5]) [µg/mL]	CC50 (HeLa) [µg/mL]	MCC [6] [µg/mL]	EC50 [7] [µg/mL]	EC50 [8] [µg/mL]	EC50 (Coxsackievirus B4 [9]) [µg/mL]	EC50 (Coxsackievirus B4 [10]) [µg/mL]	also measured
Cc1ccccc1C(=O)n1c(-c2ccc(S(=O)(=O)O)cc2)nc2ccccc21	6.25 (≈ 15.9 µM)	> 50	3.12 (≈ 7.95 µM)	50 (≈ 127 µM)	> 50	> 100	> 100	> 100	> 100	> 100	> 100	> 100	> 100	> 100	> 100	> 100	> 100	> 100	> 100	> 100	EC50 [11]: > 100 µg/mL; EC50 [12]: > 100 µg/mL; CC50 (MDCK): > 100 µg/mL; MCC [13]: > 100 µg/mL; EC50 (Influenza A virus [14]): > 100 µg/mL; EC50 (Influenza A virus [15]): > 100 µg/mL; EC50 (Influenza B virus [16]): > 100 µg/mL; EC50 (Influenza B virus [17]): > 100 µg/mL; MCC [18]: > 100 µg/mL; EC50 (Human respirovirus 3): > 100 µg/mL; EC50 [19]: > 100 µg/mL; EC50 (Sindbis virus): > 100 µg/mL; EC50 (Coxsackievirus B4 [20]): > 100 µg/mL; EC50 (Punta Toro virus): > 100 µg/mL
O=C(c1ccccc1Cl)n1c(-c2ccc(S(=O)(=O)O)cc2)nc2ccccc21	25 (≈ 60.6 µM)	> 50	1.56 (≈ 3.78 µM)	> 50	> 50	> 100	> 100	> 100	> 100	> 100	> 100	> 100	> 100	> 100	> 100	> 100	> 100	> 100	> 100	> 100	EC50 [11]: > 100 µg/mL; EC50 [12]: > 100 µg/mL; CC50 (MDCK): > 100 µg/mL; MCC [13]: > 100 µg/mL; EC50 (Influenza A virus [14]): > 100 µg/mL; EC50 (Influenza A virus [15]): > 100 µg/mL; EC50 (Influenza B virus [16]): > 100 µg/mL; EC50 (Influenza B virus [17]): > 100 µg/mL; MCC [18]: > 100 µg/mL; EC50 (Human respirovirus 3): > 100 µg/mL; EC50 [19]: > 100 µg/mL; EC50 (Sindbis virus): > 100 µg/mL; EC50 (Coxsackievirus B4 [20]): > 100 µg/mL; EC50 (Punta Toro virus): > 100 µg/mL
O=C(c1ccc(Cl)cc1)n1c(-c2ccc(S(=O)(=O)O)cc2)nc2ccccc21	25 (≈ 60.6 µM)	> 50	1.56 (≈ 3.78 µM)	> 50	> 50	> 100	> 100	> 100	> 100	> 100	> 100	> 100	> 100	> 100	> 100	> 100	> 100	> 100	> 100	> 100	EC50 [11]: > 100 µg/mL; EC50 [12]: > 100 µg/mL; CC50 (MDCK): > 100 µg/mL; MCC [13]: > 100 µg/mL; EC50 (Influenza A virus [14]): > 100 µg/mL; EC50 (Influenza A virus [15]): > 100 µg/mL; EC50 (Influenza B virus [16]): > 100 µg/mL; EC50 (Influenza B virus [17]): > 100 µg/mL; MCC [18]: > 100 µg/mL; EC50 (Human respirovirus 3): > 100 µg/mL; EC50 [19]: > 100 µg/mL; EC50 (Sindbis virus): > 100 µg/mL; EC50 (Coxsackievirus B4 [20]): > 100 µg/mL; EC50 (Punta Toro virus): > 100 µg/mL

Source: ChEMBL document CHEMBL1629526, “4-[1-(Substituted aryl/alkyl carbonyl)-benzoimidazol-2-yl]-benzenesulfonic acids: synthesis, antimicrobial activity, QSAR studies, and antiviral evaluation” (Eur J Med Chem, 2010)
